Assay results: article PMC5299595 (Fitoterapia, 2016)
Entries after “also recorded” stand apart in the source; their conditions may differ. Structures can show the parent of a compound that is named as a salt. Where two headings read alike, the source gives them in different places.

Experiments:
[1] = DPPH free radical scavenging assay; settings: read-out: EC50, DPPH free radical scavenging; DPPH 300 μM, 5 minutes
α4β2- and α7-nicAchRs [2] = settings: previously reported, ref Littleton et al. (2005) [15], cited from earlier work
α4β2-nicAchR [3] = settings: read-out: Ki α4β2-nicAchR, cited from earlier work
α7-nicAchR [4] = settings: read-out: Ki α7-nicAchR, cited from earlier work
[5] = test system: nicAchRs in SH-SY5Y cells; assay: 45Ca2+ entry in SH-SY5Y cells; assay type: cell-based, human
α4β2- and α7-nicAchRs [6] = settings: α7 vs α4β2, based on comparison of Ki's
[7] = test system: rat striatal slices preloaded with [3H]-DA; settings: cited from earlier work
DAT [8] = molecular target: T1, DAT (Rattus norvegicus, UniProt P23977); settings: cited from earlier work
mice = settings: cited from earlier work
nicAchRs = assay: [3H]-epibatidine competition binding in rat cortical membranes; settings: read-out: Ki, [3H]-epibatidine binding
α4β2-nicAchR [9] = molecular target: α4β2-nicAchR (Rattus norvegicus, UniProt P09483+P12390); assay: [3H]-cytisine competition binding in rat cortical membranes; settings: read-out: Ki, [3H]-cytisine binding (α4β2-nicAchR)
α7-nicAchR [10] = molecular target: α7-nicAchR (Rattus norvegicus, UniProt Q05941); assay: [3H]-MLA competition binding in rat hippocampal membranes; settings: read-out: Ki, [3H]-MLA binding (α7-nicAchR)
DAT [11] = molecular target: T1, DAT; assay: [3H]-GBR12935 competition binding in rat striatal membranes; settings: read-out: Ki, [3H]-GBR12935 binding
In short: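 Striatal tissue homogenised in 120 mM NaCl/50 mM Tris-HCl (pH 7.4), spun at 25,000 × g for 20 min at 4°C, then washed thrice in the same buffer plus 0.01% FBS. Membranes (1 mg/ml final) preincubated 15 min with test compound (final 1.0 mM – 0.1 nM; DMSO <0.1%). 1 nM [3H]-GBR12935 then added for 1 h at room temperature. GF/B filtration and scintillation counting; non-specific binding defined with 10 μM GBR12909.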

DAT [12] = molecular target: T1, DAT; assay: DAT-mediated [3H]-DA uptake in rat striatal synaptosomes; assay type: biochemical; settings: read-out: IC50, DAT-mediated [3H]-DA uptake
In short: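 Striata from CO2-anaesthetised adult male Sprague-Dawley rats (200–250 g) homogenised in pH 7.4 HEPES uptake buffer (100 μM pargyline, 0.32 M sucrose). Synaptosomes taken as the 16,000 × g pellet after a 1,000 × g spin. Test compound (final 1 mM – 0.1 nM; DMSO ≤1.0%) preincubated 10 min at 37°C. [3H]-DA (15–30 nM final) uptake for 5 min at 37°C, stopped on ice, GF/C filtration, scintillation counting. Non-specific uptake defined with 10 μM GBR-12909.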

[13] = test system: rat striatal slices preloaded with [3H]-DA; assay: Fractional [3H] release from [3H]-DA preloaded superfused rat striatal slices; assay type: cell-based
In short: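 Rat coronal striatal slices (500 μm, 6–8 mg) equilibrated 30 min at 34°C in oxygenated Krebs' buffer (pH 7.4), then preloaded with 0.1 μM [3H]-DA for 30 min. Superfused at 34°C, 1 ml/min, with buffer containing 10 μM pargyline and 10 μM nomifensine. Two 4-min basal samples taken after 60 min. Test compound (10, 100 or 1000 μM) then perfused per chamber, or 100 μM given after 20 min of 10 μM MEC or vehicle. Compared with vehicle-treated slices by Bonferroni post-hoc test; n = 4–10 rats.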

DAT [14] = molecular target: T1, DAT; assay type: in vivo
In short: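 High-speed chronoamperometry with Nafion-coated carbon fibre microelectrodes in the dorsal striatum of isoflurane-anaesthetised rats. Clearance of locally applied exogenous DA used to gauge DAT function, and test compound also applied locally in the striatum.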

[15] = PubChem data; cited from earlier work
cats = settings: intravenous; cited from earlier work
rabbits = settings: intravenous; cited from earlier work

## O=c1c(O)c(-c2ccc(O)c(O)c2)oc2cc(O)cc(O)c12 [Quercetin]
[1]
  EC50: 11.2 µM

## c1cncc([C@@H]2CCCCN2)c1 [anabasine]
α4β2- and α7-nicAchRs [2]
  DDR value: 4.16
α4β2-nicAchR [3]
  Ki: 0.065 µM
α7-nicAchR [4]
  Ki: 0.058 µM

## CNC1(C)C2CCC(C2)C1(C)C (stereo not drawn) [MEC, mecamylamine (MEC) hydrochloride]
[5]; 1 μM alone
  Effect on 45Ca2+ entry: unaffected; also recorded: did not affect

## CN1[C@@H](CC(=O)c2ccccc2)CCC[C@H]1C[C@H](O)c1ccccc1 [Lobeline, (−)-lobeline hydrochloride]
[1]
  EC50: 229 µM
α4β2- and α7-nicAchRs [6]
  NicAchR Selectivity (-fold difference): 1565 -fold
α4β2- and α7-nicAchRs [2]
  DDR value: 6.27 ^6
α4β2- and α7-nicAchRs [2]; listed as lobeline
  DDR value: 6.27
[7]
  MEC sensitivity of evoked fractional [3H] release: MEC-insensitive
α4β2-nicAchR [3]; ref Hojahmat et al. (2010)
  Ki: 0.004 µM
α7-nicAchR [4]; ref Hojahmat et al. (2010)
  Ki: 6.26 µM
DAT [8]; read-out: IC50, DAT inhibition
  IC50: 28.2 to 80 µM
mice; mouse, in vivo, sc
  minimal lethal dose: 300 mg/kg

## CN1CCCC2C(c3ccccc3)C(C3=NCCCC3)C(c3ccccc3)CC21 (stereo not drawn) [Lobinaline, lobinaline]
nicAchRs
  Ki: 16.2 µM
α4β2-nicAchR [9]
  Ki: 1.07 µM
α7-nicAchR [10]
  Ki: 67.5 µM
DAT [11]
  Ki: 2.54 µM
[5]; 1 mM
  45Ca2+ entry, increase above basal: 41.6%
[5]; 1 mM concomitantly with NIC 10 μM
  45Ca2+ entry, increase above basal: 115.7%
[5]; 1 mM with MEC 1 μM
  Effect of MEC on compound-induced 45Ca2+ entry: completely abolished
DAT [12]
  IC50: 12 µM
[1]
  EC50: 18 µM
[13]; 10 μM
  Fractional [3H] release vs vehicle: not significantly increased
[13]; 100 μM after 10 μM MEC pretreatment for 20 minutes
  Fractional [3H] release vs vehicle after MEC pretreatment: not significantly different; also recorded: no significant difference
[13]; 100 μM, 8 minutes after treatment, MEC experiment set
  Fractional [3H] release, greater than vehicle: 160%
[13]; 100 μM, maximum 12 minutes post-treatment, concentration-response studies
  Maximum fractional [3H] release, greater than vehicle treated: 186%
[13]; 100 μM, maximum 16 minutes after treatment, MEC experiment set
  Maximum fractional [3H] release, greater than vehicle treated controls: 262%
[13]; 1000 μM, maximum 8 minutes post-treatment
  Maximum fractional [3H] release, greater than vehicle treated: 494%
DAT [14]; local application in striatum
  Time after ejection at which effects on DA clearance are no longer significant: 3 to 5 min
DAT [14]; locally applied from a micropipette, n = 10, data not shown
  Direct effect on electrochemical DA signal when locally applied alone: no direct effects
α4β2- and α7-nicAchRs [6]
  NicAchR Selectivity (-fold difference): 63 -fold
[15]
  hydrogen bond acceptors: 2
  hydrogen bond donors: 0
  molar fractivity: 82.47
cats
  Effect on blood pressure: lower blood pressure
  Effect on respiration: unaffected
rabbits
  Effect on blood pressure: lower blood pressure
  Effect on respiration: unaffected
mice; subcutaneous administration in mice
  minimal lethal dose: 800 mg/kg

## CN1CCC[C@H]1c1cccnc1 [Nicotine, (−)-nicotine]
[5]; 10 μM, LCaq experiments (Fig. 1A)
  45Ca2+ entry, increase above basal: 374.4%
[5]; 10 μM, lobinaline experiments (Fig. 6A)
  45Ca2+ entry, increase above basal: 196.6%
α4β2- and α7-nicAchRs [6]
  NicAchR Selectivity (-fold difference): 1508 -fold
α4β2- and α7-nicAchRs [2]
  DDR value: 13.00 ^6
α4β2- and α7-nicAchRs [2]; listed as nicotine
  DDR value: 13.00
α4β2-nicAchR [3]; ref Rueter et al. (2006)
  Ki: 0.00096 µM
α7-nicAchR [4]; ref Rueter et al. (2006)
  Ki: 1.45 µM
DAT [8]; rat striatal synaptosomes
  Activity at the DAT: inactive
